Compound activity as filed in PubChem.
Most compounds without a hit are left out; they make up all but 2.4% or so of the library.
Scp1 inh: Scp-1 (human) phosphatase inhibition; Recombinant Scp1, phosphopeptide, malachite green phosphate absorbance; inhibition, % at 20 µM; hit rate 0.88% among 340,000; AID 493091;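 active = inhibition above about 50% at 20 µM, limit read from the data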
Target sequence (Q9GZU7 76-261 limits assumed): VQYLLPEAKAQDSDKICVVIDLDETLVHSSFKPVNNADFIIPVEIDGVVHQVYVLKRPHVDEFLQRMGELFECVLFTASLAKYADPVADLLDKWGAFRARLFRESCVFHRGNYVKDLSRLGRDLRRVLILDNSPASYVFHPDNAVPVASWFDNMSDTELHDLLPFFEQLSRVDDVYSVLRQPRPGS
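Test system – truncated SCP-1 phosphatase (76-261aa) · Reagent – Phosphorylated 17-residue peptide substrate · Incubation – 45 min room-temperature reaction, 5 min colour, 30 min stabiliser · Detection – colorimetric phosphate reagent with accelerator and stabiliser, absorbance at 630 nm · Measure – % inhibition at 20 µM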
STEP block: STEP (human) phosphatase inhibition; recombinant STEP, OMFP fluorogenic substrate, fluorescence; hit rate 0.25% among 360,000; P54829; AID 588621; inhibition, % at 20 µM;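 active = inhibition at 20 µM, scaled per plate between control wells, above about 37%, limit read from the data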
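Material: STEP (striatal-enriched tyrosine phosphatase) enzyme, cell-free; Compound dosing: 20 µM single dose in 1% DMSO; Technique: fluorescence read at 480 nm ex / 540 nm em; Times: reaction 20 min, ambient temperature; Medium: 50 mM Bis-Tris pH 6.0 with 2.5 mM DTT and 0.005% Tween 20; Also added: OMFP at 25 µM.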
LMPTP inh: LMPTP (human) inhibition; P24666; inhibition, % at 20 µM; hit rate 0.22% among 360,000; recombinant LMPTP-A, OMFP fluorogenic substrate, fluorescence intensity; AID 651560;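 active = compounds that cut the enzyme signal by at least half of the control window in the single-dose screen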
Target sequence (P24666 whole entry, looked up): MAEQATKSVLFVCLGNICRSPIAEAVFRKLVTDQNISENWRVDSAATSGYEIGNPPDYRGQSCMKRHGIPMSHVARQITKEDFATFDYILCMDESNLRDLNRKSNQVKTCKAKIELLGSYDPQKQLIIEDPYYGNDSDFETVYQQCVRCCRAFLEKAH
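Buffer or medium: Bis-Tris pH 6.0, DTT, detergent; Assay system: LMPTP-A enzyme; Quantity: 0.625 nM enzyme; Detection: endpoint fluorescence intensity; Times: 50 min dark incubation at room temperature; Controls: substrate-only low control, DMSO enzyme-plus-substrate high control; Doses: single 20 µM dose; Read-out: percent inhibition versus substrate-only and uninhibited controls; Reagent: 400 µM OMFP.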
SUMO1 PPI mod: alters human SUMO1 binding to SIM partners; inhibition, % at 20 µM; hit rate 0.33% among 360,000; SUMO1 binding to a labelled peptide, TR-FRET, 1 h; P63165; in the data active = inhibition above about 37%
Target sequence (P63165 whole entry, looked up): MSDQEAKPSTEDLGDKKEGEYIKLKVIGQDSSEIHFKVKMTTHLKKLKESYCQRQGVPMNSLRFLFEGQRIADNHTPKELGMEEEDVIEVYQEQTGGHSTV
DNMT1 block: blocks human DNA methyltransferase DNMT1 | AID 588458 | hit rate 0.83% among 360,000 | inhibition (reported as % activation of signal), % at 10 µM | DNMT1 molecular beacon, Hinp1I cleavage, fluorescence | P26358; in the data active = inhibition above about 50%
NadD inh: blocks S. aureus nicotinate mononucleotide adenylyltransferase; purified NadD enzyme, colorimetric absorbance read-out; inhibition, % at 20 µM; hit rate 0.78% among 360,000; AID 602399; in the data active = inhibition above about 26%
STEP inh conf: confirmation of human STEP phosphatase inhibitors. shares compounds with STEP block. recombinant STEP, OMFP fluorogenic substrate, fluorescence. inhibition, % at 20 µM. hit rate 32% among 520. AID 623866; call rule not given here
Each line names hits and unclear results; the compound was inactive in the other large screens (follow-up assays come after a bar, where shown).

O=C1NC2c3c(I)sc(I)c3C(=O)C2O1 (stereo unspecified)	none
CCc1noc(C)c1C(=O)N(CC)CC(=O)Nc1ccccc1C(F)(F)F	none
O=C(NCCc1ccccn1)c1c(-c2ccccc2)sc2ccccc12	none
O=C(O)c1ccccc1C(=O)NCC(O)c1ccccc1 (stereo unspecified)	STEP block 91 | STEP inh conf inactive
CSCCC(NS(=O)(=O)c1ccc(Cl)cc1)C(=O)OCc1c(Cl)cccc1Cl (stereo unspecified)	none
CN(/N=C/c1ccc(-c2ccc([N+](=O)[O-])cc2)o1)c1ccccc1	none
CSc1ccc(C(=S)N2CCN(Cc3ccccc3)CC2)cc1	STEP block 52 | STEP inh conf inactive
Cc1ccccc1/C=N/Nc1nc2ccccc2c(=O)n1O	STEP block 76 | STEP inh conf inactive
FC(F)(F)Oc1ccc(NC(=S)NCCCN2CCOCC2)cc1	STEP block 41 | STEP inh conf inactive
O=C(O)CCCCCn1c(SCc2cc(=O)n3cc(Cl)ccc3n2)nc2ccsc2c1=O	STEP block 65 | STEP inh conf inactive
Cc1ccc(NC(=O)C(=O)NCCc2c[nH]c3ccccc23)cc1C	none
CCC(C)c1ccc(N(C(=O)c2ccco2)C(C(=O)NC2CCCC2)c2cccnc2)cc1 (stereo unspecified)	none
CC(=O)Nc1ccc(C(=O)CN2CCN(c3ccccc3)CC2)cc1	STEP block 47, SUMO1 PPI mod 70 | STEP inh conf inactive
NC(=O)C1(c2ccccc2)OC1c1ccccc1 (stereo unspecified)	none
Cc1ccc(C)c(NC(=O)c2cccc(Oc3ccc([N+](=O)[O-])cc3Cl)c2)c1	STEP block 77 | STEP inh conf inactive
CCN1CCN(C(=S)c2ccc(SC)cc2)CC1	STEP block 67 | STEP inh conf inactive
Cc1ccc(Nc2nnc(-c3ccc4c(c3)OCO4)o2)c(C)c1	STEP block 48 | STEP inh conf inactive
S=C(NCCN1CCOCC1)C(=S)NCCN1CCOCC1	STEP block 42 | STEP inh conf inactive
CCOC(=O)c1c(NC(=O)OC)sc(C(=O)N(CC)CC)c1C	STEP block 82 | STEP inh conf 52
COc1ccc(S(=O)(=O)N2CCOCC2)cc1NC(=O)COc1ccc2c(C)cc(=O)oc2c1	none
Cc1ccc(S(=O)(=O)Nc2ncnc3sccc23)cc1C	none
NC1=NC[C@H](Cc2ccccc2)N1CCc1cccc(F)c1	STEP block 70, SUMO1 PPI mod 74 | STEP inh conf inactive
COc1ccc(/C=N/NC(=O)c2nnn(-c3nonc3N)c2CN(C)c2ccccc2)cc1	STEP block 73 | STEP inh conf inactive
N#CNc1nc(O)cc(=O)[nH]1	STEP block 98, LMPTP inh 87 | STEP inh conf 63
O=C(CCN1C(=O)S/C(=C\c2ccccc2)C1=O)Nc1ccc(O)cc1C(=O)O	none
COc1ccccc1N1CCN(CCCN=C2CC(=O)N(C)C(=O)N2C)CC1	none
COc1cc2ccccc2cc1C(=O)NC(=S)Nc1cccc(C(=O)O)c1	STEP block 42 | STEP inh conf inactive
COc1ccc(-c2cn3c(C)c(C(=O)Nc4cccc(NC(C)=O)c4)sc3n2)cc1	none
CN1CCN(C(=S)Nc2ccc(S(N)(=O)=O)cc2)CC1	STEP block 81 | STEP inh conf 39
CC(OC(=O)c1cccc(S(=O)(=O)Nc2cccc(C(F)(F)F)c2)c1)C(=O)Nc1ccc2c(c1)OCCO2 (stereo unspecified)	STEP block 61 | STEP inh conf inactive
Cc1c(C)c2ccc(OCC(=O)Nc3ccc(S(N)(=O)=O)cc3)c(C)c2oc1=O	STEP block 46 | STEP inh conf 74
O=C(O)c1cccc(NC(=S)NC(=O)c2ccc(-c3ccccc3)cc2)c1	none
O=C1CCCc2c1sc1nc3n(c(=O)c21)CCCCC3	STEP block 45 | STEP inh conf inactive
Cn1cc(P(=O)(N2CCOCC2)N2CCOCC2)cc1P(=S)(N1CCOCC1)N1CCOCC1	STEP block 62 | STEP inh conf inactive
Cc1ccccc1COc1cccc(/C=N/NC(=O)c2nnn(-c3nonc3N)c2C)c1	STEP block 91 | STEP inh conf inactive
